This note sets out measurements from ChEMBL document CHEMBL4346700, “Structure-based modification of carbonyl-diphenylpyrimidines (Car-DPPYs) as a novel focal adhesion kinase (FAK) inhibitor against various stubborn cancer cells” (Eur J Med Chem, 2019).

Series [1] deals with ASPC1. The series is described as follows: Antiproliferative activity against human AsPC1 cells assessed as reduction in cell growth incubated for 72 hrs by MTT assay. As to conditions: ASPC1, 72 h. For orientation: Tetrazolium dyes change colour on reduction, which living cells bring about.
A further series concerns BXPC-3. As to the kind of experiment: Antiproliferative activity against human BxPC3 cells assessed as reduction in cell growth incubated for 72 hrs by MTT assay. As to conditions: BXPC-3, 72 h.
Another series has as its system PANC-1. The series is described as follows: Antiproliferative activity against human PANC1 cells assessed as reduction in cell growth incubated for 72 hrs by MTT assay. As to conditions: PANC-1, 72 h.
Series [2] is described as follows: Cytotoxicity against human HPDEC cells assessed as reduction in cell growth incubated for 72 hrs by MTT assay.
A further series has as its system NCI-H1975. The series is described as follows: Antiproliferative activity against human NCI-H1975 cells assessed as reduction in cell growth incubated for 72 hrs by MTT assay. As to conditions: NCI-H1975, 72 h.
For a further series, the system named is NCI/ADR-RES. As to the kind of experiment: Antiproliferative activity against human MCF7/ADR cells assessed as reduction in cell growth incubated for 72 hrs by MTT assay.
The test system of a further series is L02. The series is described as follows: Cytotoxicity against human L02 cells assessed as reduction in cell growth incubated for 72 hrs by MTT assay. Particulars: L02, 72 h.
Series [3] deals with ASPC1. As to the kind of experiment: Induction of apoptosis in human AsPC1 cells assessed as nuclear condensation incubated for 72 hrs by acridine orange/ethidium bromide dye based fluorescent inverted microscopy. The format is functional, cell-based. An outline of the steps: (§1)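 AsPC-1 cells (about 2×10⁵ per well) were incubated 12 h, then treated with inhibitor at 150–600 nM for 72 h. Cells were washed twice with PBS and stained with AO/EB (1.0 µg/mL each in PBS). Apoptotic, necrotic and live cells were scored and counted under a fluorescent inverted microscope at 100×.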

Series [4] relates to ASPC1. As to the kind of experiment: Induction of apoptosis in human AsPC1 cells assessed as membrane blebbing incubated for 72 hrs by acridine orange/ethidium bromide dye based fluorescent inverted microscopy. The format is functional, cell-based. In outline: as §1
Series [5] relates to ASPC1. The series is described as follows: Induction of apoptosis in human AsPC1 cells assessed as nuclear fragmentation incubated for 72 hrs by acridine orange/ethidium bromide dye based fluorescent inverted microscopy. Format: functional, cell-based. An outline of the steps: as §1
Series [6] deals with ASPC1. As to the kind of experiment: Induction of apoptosis in human AsPC1 cells assessed as apoptotic bodies incubated for 72 hrs by acridine orange/ethidium bromide dye based fluorescent inverted microscopy. Format: functional, cell-based. An outline of the steps:
as §1

In series [7] the test system is ASPC1. As to the kind of experiment: Antitumor activity against human AsPC1 cells xenografted in BALB/cJNju-Foxn1nu/Nju mouse assessed as inhibition of tumor growth at 30 mg/kg, po for 7 days. The format is functional. Particulars: 168 h, read-out: TGI. An outline of the steps: (§2)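 Nude mice were injected subcutaneously in the right axilla with 3×10⁶ AsPC-1 cells in 0.1 mL PBS. Three days later they were randomized into three groups and given compound orally once daily for 7 days, with controls receiving oral 25% PEG-400. Tumor volume was calculated as A×B²/2, and tumor weight was recorded; n = 3.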
On the technique in general: Xenograft models place foreign cells or tissue in a host animal.

For series [8], the system named is ASPC1. As to the kind of experiment: Antitumor activity against human AsPC1 cells xenografted in BALB/cJNju-Foxn1nu/Nju mouse assessed as inhibition of tumor growth at 60 mg/kg, po for 7 days. Format: functional. Particulars: 168 h, read-out: TGI. An outline of the steps: as §2
Series [9] has as its system ASPC1. As to the kind of experiment: Effect on total ERK protein level in human AsPC1 cells at 10 to 100 nM incubated for 72 hrs by immunoblotting analysis. The format is cell-based. As to conditions: aspc1, 72 h, 0.1 µM. In outline: (§3)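 AsPC-1 cells were treated at 10–100 nM for 72 h and lysed. Lysates were cleared at 14,000 g for 15 min at 4 °C, and 50 µg protein was run on 8–12% SDS-PAGE and transferred to PVDF. Membranes were blocked 2 h in 5% skim milk, probed overnight at 4 °C with primary antibodies (FAK, p-FAK, MEK1, p-MEK1, ERK1/2, p-ERK1/2, β-actin) and detected by ECL.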
A general note: Immunoblotting shows a protein as a band on a membrane.

The test system of series [10] is ASPC1. The series is described as follows: Effect on total MEK protein level in human AsPC1 cells at 10 to 100 nM incubated for 72 hrs by immunoblotting analysis. Particulars: aspc1, 72 h, 0.1 µM. Format: cell-based. In outline: as §3
Series [11] deals with ASPC1. Particulars: Homo sapiens, 125 to 1000 nM.
Series [12] has as its target Focal adhesion kinase 1 (Homo sapiens) (UniProt Q05397). The series is described as follows: Inhibition of FAK in human AsPC1 cells assessed as reduction in autophosphorylation at 100 nM incubated for 72 hrs by immunoblotting analysis. The format is cell-based. In outline:
as §3

Active and inactive are the calls of the source. No cut-off for these calls is given here.

Sequence of Focal adhesion kinase 1 (Homo sapiens) (Q05397 2-1052 limits assumed): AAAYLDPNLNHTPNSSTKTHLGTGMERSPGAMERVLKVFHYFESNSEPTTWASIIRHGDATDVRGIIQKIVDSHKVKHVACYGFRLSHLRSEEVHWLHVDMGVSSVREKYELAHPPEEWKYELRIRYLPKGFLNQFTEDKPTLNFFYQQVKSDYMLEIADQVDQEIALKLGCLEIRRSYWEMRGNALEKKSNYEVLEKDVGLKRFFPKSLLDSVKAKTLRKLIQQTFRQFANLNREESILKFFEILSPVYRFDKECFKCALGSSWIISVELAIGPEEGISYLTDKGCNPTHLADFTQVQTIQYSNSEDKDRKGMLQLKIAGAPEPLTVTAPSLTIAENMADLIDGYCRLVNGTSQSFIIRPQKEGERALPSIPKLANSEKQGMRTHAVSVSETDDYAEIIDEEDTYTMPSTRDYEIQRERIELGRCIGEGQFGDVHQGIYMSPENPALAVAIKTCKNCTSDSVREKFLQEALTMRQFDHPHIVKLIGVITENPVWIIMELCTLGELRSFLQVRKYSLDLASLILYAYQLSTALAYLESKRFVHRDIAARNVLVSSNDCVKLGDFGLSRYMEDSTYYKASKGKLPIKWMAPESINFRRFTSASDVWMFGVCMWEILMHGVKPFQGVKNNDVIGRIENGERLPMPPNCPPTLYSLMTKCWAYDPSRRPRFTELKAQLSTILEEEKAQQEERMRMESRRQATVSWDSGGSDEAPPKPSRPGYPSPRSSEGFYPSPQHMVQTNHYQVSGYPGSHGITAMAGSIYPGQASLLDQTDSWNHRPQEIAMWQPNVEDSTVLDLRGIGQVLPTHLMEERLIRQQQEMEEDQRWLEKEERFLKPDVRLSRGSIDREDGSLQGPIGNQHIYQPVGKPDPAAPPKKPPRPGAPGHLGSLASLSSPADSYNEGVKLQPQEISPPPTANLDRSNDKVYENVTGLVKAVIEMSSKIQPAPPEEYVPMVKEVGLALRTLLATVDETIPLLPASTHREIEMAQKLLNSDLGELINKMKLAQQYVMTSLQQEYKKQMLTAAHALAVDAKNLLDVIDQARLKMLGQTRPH

As usually defined, the IC50 is the midpoint of a concentration-inhibition curve. For `CNC(=O)c1ccccc1Nc1nc(Nc2ccc(OCC(=O)N3CCOCC3)cc2)ncc1Cl`, the IC50 with ASPC1 [1] is 1.75 µM; with BXPC-3, 5.99 µM; in the series on PANC-1, above 10 µM; in series [2], 4.79 µM; in the series with NCI-H1975, 0.16 µM; with NCI/ADR-RES it was 2.93 µM. Besides, in the series on L02, the IC50 stood at 0.594 µM.

In the case of `CCC(Oc1ccc(Nc2ncc(Cl)c(Nc3ccccc3C(=O)NC)n2)cc1)C(=O)N1CCOCC1` (configuration not stated), the 50% inhibitory concentration (IC50) was determined as 2.6 µM with ASPC1 [1]; 8.73 µM in the series on BXPC-3; 0.75 µM in the series with PANC-1; 2.17 µM in series [2]; 0.444 µM in the series with NCI-H1975; 2.1 µM in the series with NCI/ADR-RES. For the same compound, the IC50 with L02 worked out at 0.674 µM.

As for `CNC(=O)c1ccccc1Nc1nc(Nc2ccc(OC(C)C(=O)N3CCOCC3)cc2)ncc1Cl` (configuration not stated), the IC50 with ASPC1 [1] stood at 2.87 µM; in the series on BXPC-3, 5.34 µM; with PANC-1 it was 1.54 µM; in series [2], 1.04 µM; in the series with NCI-H1975, 0.495 µM; in the series with NCI/ADR-RES it was 1.44 µM. For the same compound, the half-inhibitory concentration (IC50) in the series on L02 stood at 0.821 µM.

In the case of `O=C(NC1CC1)c1ccccc1Nc1nc(Nc2ccc(OCC(=O)N3CCOCC3)cc2)ncc1Cl`, the IC50 in the series on ASPC1 [1] was above 10 µM; in the series on BXPC-3 it was above 10 µM; in the series with PANC-1, above 10 µM; in series [2], 16.7 µM; in the series with NCI-H1975, 0.514 µM; in the series on NCI/ADR-RES, above 5 µM. Moreover, in the series on L02, the IC50 came to 0.91 µM.

For orientation: inhibition means the drop in the measured response relative to a control, in per cent. As to `CNC(=O)c1ccccc1Nc1nc(Nc2ccc(CC(=O)N3CCOCC3)cc2)ncc1Cl`, the IC50 with ASPC1 [1] turned out to be 0.105 µM; in the series on BXPC-3 it was 0.09 µM; in the series on PANC-1 it was 4.12 µM; in [2] it was 6.62 µM; in the series with NCI-H1975, 1.17 µM; in the series on NCI/ADR-RES, 0.59 µM. Also, the IC50 with L02 was found to be 3.7 µM. For the same compound, the result with ASPC1 [3], in the series on ASPC1 [4], in the series on ASPC1 [5] and in the series with ASPC1 [6] was Active. In the series with ASPC1 [7], the inhibition in vivo at 30 mg/kg stood at 87%. In addition, in the series with ASPC1 [8], the inhibition in vivo at 60 mg/kg was 67%. Besides, the Activity entry in the series on ASPC1 [9] and with ASPC1 [10] was “Non-Toxic” throughout. Further, the inhibition result in the series on ASPC1 [11] is “Active”.

`CNC(=O)c1ccccc1Nc1nc(Nc2ccc(N3CCOCC3)cc2OC)ncc1Cl`: the concentration for half-maximal inhibition (IC50) in the series on BXPC-3 is above 10 µM; in the series with PANC-1, above 10 µM; in series [2], 11.4 µM; in the series on NCI-H1975, above 2 µM; in the series with NCI/ADR-RES, above 5 µM. In [12], the inhibition turned out to be 100%.

On to `CNC(=O)c1ccccc1Nc1nc(Nc2ccc(SCC(=O)N3CCOCC3)cc2)ncc1Cl`, for which the half-inhibitory concentration (IC50) with ASPC1 [1] came to 1.22 µM; in the series on BXPC-3 it was 2.89 µM; with PANC-1, 5.51 µM; in series [2], 1.99 µM; in the series on NCI-H1975, 0.413 µM; in the series with NCI/ADR-RES, 1.82 µM. For the same compound, in the series on L02, the IC50 stood at 4.33 µM.
